According to ChEMBL document CHEMBL3352372, “Design, synthesis and 3D-QSAR studies of new diphenylamine containing 1,2,4-triazoles as potential antitubercular agents” (Eur J Med Chem, 2014):
≈ marks a conversion by molar mass, not a printed value.

Test system: Mycobacterium tuberculosis
Assay: Antitubercular activity Mycobacterium tuberculosis H37Rv assessed as growth inhibition after 5 days by MABA method
Format: functional
Conditions: not given
Procedure, shortened: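 Log-phase H37Rv was diluted to a final OD550 of 0.05 in Middlebrook 7H9 broth, and compounds in DMSO were added in 96-well plates. After a further 24 h at 37 °C/5% CO2, fluorescence was read (ex 544 nm, em 590 nm). Inhibition was scored against the untreated control, with >90% inhibition counted as active in the initial screen.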
With `S=c1n(CN2CCOCC2)nc(Cc2ccccc2Nc2c(Cl)cccc2Cl)n1/N=C/c1ccncc1` the “-logMIC” value was 4.903.
With `COc1ccc(/C=N/n2c(Cc3ccccc3Nc3c(Cl)cccc3Cl)nn(CN3CCOCC3)c2=S)cc1` the “-logMIC” value was 5.204.
For `COc1ccc(/C=N/n2c(Cc3ccccc3Nc3c(Cl)cccc3Cl)nn3c(=O)c4ccccc4nc23)cc1`, the “-logMIC” value was 4.602.
With `S=c1n(CN2CCCCC2)nc(Cc2ccccc2Nc2c(Cl)cccc2Cl)n1/N=C/c1cccs1` the “-logMIC” value was 4.903.
For `O=C1CSC(c2ccco2)N1n1c(Cc2ccccc2Nc2c(Cl)cccc2Cl)n[nH]c1=S` (stereo not drawn), the “-logMIC” value was 4.602.
In the case of `S=c1n(CN2CCCCC2)nc(Cc2ccccc2Nc2c(Cl)cccc2Cl)n1/N=C/c1ccncc1`, the “-logMIC” value is reported as 4.903.
With `COc1ccc(/C=N/n2c(Cc3ccccc3Nc3c(Cl)cccc3Cl)nn3c(=O)c4ccccc4nc23)cc1OC` the “-logMIC” value was 4.602.

Same assay, conditions: Mycobacterium tuberculosis, H37Rv, 120 h
With `S=c1n(CN2CCOCC2)nc(Cc2ccccc2Nc2c(Cl)cccc2Cl)n1/N=C/c1ccncc1` the MIC was 12.5 µM (≈ 6.93 µg/mL).
In the case of `COc1ccc(/C=N/n2c(Cc3ccccc3Nc3c(Cl)cccc3Cl)nn(CN3CCOCC3)c2=S)cc1`, the MIC is reported as 6.25 µM (≈ 3.65 µg/mL).
In the case of `COc1ccc(/C=N/n2c(Cc3ccccc3Nc3c(Cl)cccc3Cl)nn3c(=O)c4ccccc4nc23)cc1`, the MIC is reported as 25 µM (≈ 14.2 µg/mL).
`S=c1n(CN2CCCCC2)nc(Cc2ccccc2Nc2c(Cl)cccc2Cl)n1/N=C/c1cccs1` showed an MIC of 12.5 µM (≈ 6.97 µg/mL).
With `O=C1CSC(c2ccco2)N1n1c(Cc2ccccc2Nc2c(Cl)cccc2Cl)n[nH]c1=S` (stereo not drawn) the MIC was 25 µM (≈ 13 µg/mL).
In the case of `S=c1n(CN2CCCCC2)nc(Cc2ccccc2Nc2c(Cl)cccc2Cl)n1/N=C/c1ccncc1`, the MIC is reported as 12.5 µM (≈ 6.91 µg/mL).
Work on `COc1ccc(/C=N/n2c(Cc3ccccc3Nc3c(Cl)cccc3Cl)nn3c(=O)c4ccccc4nc23)cc1OC` yielded an MIC of 25 µM (≈ 15 µg/mL).

Test system: Mycobacterium tuberculosis
Assay: Antitubercular activity Mycobacterium tuberculosis H37Rv assessed as growth inhibition after 30 days by agar microdilution method
Format: functional
Conditions: not given
Procedure, shortened: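 M. tuberculosis H37Rv (ATCC 27294) grown on L-J medium, harvested in 0.85% saline with 0.05% Tween-80. Compounds, from a DMSO stock, were added as twofold dilutions to Middlebrook 7H10 agar with OADC in tubes. After 30 days of incubation, tubes were compared with untreated H37Rv control tubes. The lowest concentration giving complete inhibition of colonies was reported.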
Work on `S=c1n(CN2CCOCC2)nc(Cc2ccccc2Nc2c(Cl)cccc2Cl)n1/N=C/c1ccncc1` yielded an MIC of 12.5 µM (≈ 6.93 µg/mL).
Work on `COc1ccc(/C=N/n2c(Cc3ccccc3Nc3c(Cl)cccc3Cl)nn(CN3CCOCC3)c2=S)cc1` yielded an MIC of 6.25 µM (≈ 3.65 µg/mL).
Work on `S=c1n(CN2CCCCC2)nc(Cc2ccccc2Nc2c(Cl)cccc2Cl)n1/N=C/c1cccs1` yielded an MIC of 12.5 µM (≈ 6.97 µg/mL).
`S=c1n(CN2CCCCC2)nc(Cc2ccccc2Nc2c(Cl)cccc2Cl)n1/N=C/c1ccncc1` gave an MIC of 12.5 µM (≈ 6.91 µg/mL).

Test system: Staphylococcus aureus
Assay: Antibacterial activity Staphylococcus aureus ATCC-25923 assessed as growth inhibition after 24 hrs by twofold serial dilution technique
Format: functional
Conditions: ATCC-25923, 24 h
Procedure, shortened: (§1)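 Tube twofold serial dilution of compounds dissolved in DMSO, under aseptic conditions. Solvent, growth (negative) and drug (ampicillin) controls were run alongside. Tubes were incubated 24 h at 37 °C. MIC was taken as the lowest concentration giving apparent complete inhibition of growth. Strains were first screened by cup plate method.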
`S=c1n(CN2CCOCC2)nc(Cc2ccccc2Nc2c(Cl)cccc2Cl)n1/N=C/c1ccncc1` showed an MIC of 12.5 µM (≈ 6.93 µg/mL).
`COc1ccc(/C=N/n2c(Cc3ccccc3Nc3c(Cl)cccc3Cl)nn(CN3CCOCC3)c2=S)cc1` showed an MIC of 6.25 µM (≈ 3.65 µg/mL).
`COc1ccc(/C=N/n2c(Cc3ccccc3Nc3c(Cl)cccc3Cl)nn3c(=O)c4ccccc4nc23)cc1` showed an MIC of 100 µM (≈ 56.9 µg/mL).
Molecule `S=c1n(CN2CCCCC2)nc(Cc2ccccc2Nc2c(Cl)cccc2Cl)n1/N=C/c1cccs1` has an MIC of 12.5 µM (≈ 6.97 µg/mL).
`O=C1CSC(c2ccco2)N1n1c(Cc2ccccc2Nc2c(Cl)cccc2Cl)n[nH]c1=S` (stereo not drawn) showed an MIC of 12.5 µM (≈ 6.48 µg/mL).
Work on `S=c1n(CN2CCCCC2)nc(Cc2ccccc2Nc2c(Cl)cccc2Cl)n1/N=C/c1ccncc1` yielded an MIC of 12.5 µM (≈ 6.91 µg/mL).
In the case of `COc1ccc(/C=N/n2c(Cc3ccccc3Nc3c(Cl)cccc3Cl)nn3c(=O)c4ccccc4nc23)cc1OC`, the MIC is reported as 12.5 µM (≈ 7.49 µg/mL).

Test system: Bacillus spizizenii
Assay: Antibacterial activity Bacillus Bacillus subtilis ATCC 6633 assessed as growth inhibition after 24 hrs by twofold serial dilution technique
Format: functional
Conditions: ATCC 6633, 24 h
Procedure, shortened: as §1
Molecule `S=c1n(CN2CCOCC2)nc(Cc2ccccc2Nc2c(Cl)cccc2Cl)n1/N=C/c1ccncc1` has an MIC of 12.5 µM (≈ 6.93 µg/mL).
For `COc1ccc(/C=N/n2c(Cc3ccccc3Nc3c(Cl)cccc3Cl)nn(CN3CCOCC3)c2=S)cc1`, the MIC was 12.5 µM (≈ 7.29 µg/mL).
`COc1ccc(/C=N/n2c(Cc3ccccc3Nc3c(Cl)cccc3Cl)nn3c(=O)c4ccccc4nc23)cc1` gave an MIC of 25 µM (≈ 14.2 µg/mL).
`S=c1n(CN2CCCCC2)nc(Cc2ccccc2Nc2c(Cl)cccc2Cl)n1/N=C/c1cccs1` gave an MIC of 12.5 µM (≈ 6.97 µg/mL).
In the case of `O=C1CSC(c2ccco2)N1n1c(Cc2ccccc2Nc2c(Cl)cccc2Cl)n[nH]c1=S` (stereo not drawn), the MIC is reported as 12.5 µM (≈ 6.48 µg/mL).
Work on `S=c1n(CN2CCCCC2)nc(Cc2ccccc2Nc2c(Cl)cccc2Cl)n1/N=C/c1ccncc1` yielded an MIC of 25 µM (≈ 13.8 µg/mL).
In the case of `COc1ccc(/C=N/n2c(Cc3ccccc3Nc3c(Cl)cccc3Cl)nn3c(=O)c4ccccc4nc23)cc1OC`, the MIC is reported as 25 µM (≈ 15 µg/mL).

Test system: Escherichia coli
Assay: Antibacterial activity Escherichia coli ATCC-25922 assessed as growth inhibition after 24 hrs by twofold serial dilution technique
Format: functional
Conditions: ATCC-25922, 24 h
Procedure, shortened: as §1
Work on `S=c1n(CN2CCOCC2)nc(Cc2ccccc2Nc2c(Cl)cccc2Cl)n1/N=C/c1ccncc1` yielded an MIC of 25 µM (≈ 13.9 µg/mL).
In the case of `COc1ccc(/C=N/n2c(Cc3ccccc3Nc3c(Cl)cccc3Cl)nn(CN3CCOCC3)c2=S)cc1`, the MIC is reported as 6.25 µM (≈ 3.65 µg/mL).
`COc1ccc(/C=N/n2c(Cc3ccccc3Nc3c(Cl)cccc3Cl)nn3c(=O)c4ccccc4nc23)cc1` gave an MIC of 100 µM (≈ 56.9 µg/mL).
With `S=c1n(CN2CCCCC2)nc(Cc2ccccc2Nc2c(Cl)cccc2Cl)n1/N=C/c1cccs1` the MIC was 12.5 µM (≈ 6.97 µg/mL).
With `O=C1CSC(c2ccco2)N1n1c(Cc2ccccc2Nc2c(Cl)cccc2Cl)n[nH]c1=S` (stereo not drawn) the MIC was 12.5 µM (≈ 6.48 µg/mL).
`S=c1n(CN2CCCCC2)nc(Cc2ccccc2Nc2c(Cl)cccc2Cl)n1/N=C/c1ccncc1` gave an MIC of 25 µM (≈ 13.8 µg/mL).
With `COc1ccc(/C=N/n2c(Cc3ccccc3Nc3c(Cl)cccc3Cl)nn3c(=O)c4ccccc4nc23)cc1OC` the MIC was 25 µM (≈ 15 µg/mL).

Test system: Pseudomonas aeruginosa
Assay: Antibacterial activity Pseudomonas aeruginosa ATCC-27853 assessed as growth inhibition after 24 hrs by twofold serial dilution technique
Format: functional
Conditions: ATCC-27853, 24 h
Procedure, shortened: as §1
Molecule `S=c1n(CN2CCOCC2)nc(Cc2ccccc2Nc2c(Cl)cccc2Cl)n1/N=C/c1ccncc1` has an MIC of 25 µM (≈ 13.9 µg/mL).
With `COc1ccc(/C=N/n2c(Cc3ccccc3Nc3c(Cl)cccc3Cl)nn(CN3CCOCC3)c2=S)cc1` the MIC was 12.5 µM (≈ 7.29 µg/mL).
Molecule `COc1ccc(/C=N/n2c(Cc3ccccc3Nc3c(Cl)cccc3Cl)nn3c(=O)c4ccccc4nc23)cc1` has an MIC of 100 µM (≈ 56.9 µg/mL).
With `S=c1n(CN2CCCCC2)nc(Cc2ccccc2Nc2c(Cl)cccc2Cl)n1/N=C/c1cccs1` the MIC was 12.5 µM (≈ 6.97 µg/mL).
With `O=C1CSC(c2ccco2)N1n1c(Cc2ccccc2Nc2c(Cl)cccc2Cl)n[nH]c1=S` (stereo not drawn) the MIC was 12.5 µM (≈ 6.48 µg/mL).
`S=c1n(CN2CCCCC2)nc(Cc2ccccc2Nc2c(Cl)cccc2Cl)n1/N=C/c1ccncc1` showed an MIC of 25 µM (≈ 13.8 µg/mL).
`COc1ccc(/C=N/n2c(Cc3ccccc3Nc3c(Cl)cccc3Cl)nn3c(=O)c4ccccc4nc23)cc1OC` gave an MIC of 50 µM (≈ 30 µg/mL).

Test system: not listed separately
Assay: Cytotoxicity against african green monkey Vero cells after 72 hrs by MTT assay
Format: cell-based
Conditions: chlorocebus sabaeus
Procedure, shortened: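 After media removal and a PBS wash, dilutions were added with DMSO control, then incubated 72 h at 37 °C, 5% CO2. Cells were washed, given MTT for 3 h in the dark, and solubilized in DMSO 1–2 h. CC50 was extrapolated from plotted % inhibition (100 − % viability) against concentration.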
With `COc1ccc(/C=N/n2c(Cc3ccccc3Nc3c(Cl)cccc3Cl)nn(CN3CCOCC3)c2=S)cc1` the CC50 at 72 h was over 300 µM.

Test system: not listed separately
Assay: Cytotoxicity against human HepG2 cells after 72 hrs by MTT assay
Format: cell-based
Conditions: not given
For `COc1ccc(/C=N/n2c(Cc3ccccc3Nc3c(Cl)cccc3Cl)nn(CN3CCOCC3)c2=S)cc1`, the CC50 at 72 h was over 300 µM.
